pEC50, pKi: −log10 of the molar value.
How the values were obtained:
Adenosine receptor A1 [1] = molecular target: T1, Adenosine receptor A1 (Homo sapiens, UniProt P30542); experiment: Displacement of [3H]DPCPX from human cloned adenosine receptor A1 expressed in CHO-K1 cell membranes incubated for 60 mins by microbeta counting method
T1 sequence (P30542 whole entry): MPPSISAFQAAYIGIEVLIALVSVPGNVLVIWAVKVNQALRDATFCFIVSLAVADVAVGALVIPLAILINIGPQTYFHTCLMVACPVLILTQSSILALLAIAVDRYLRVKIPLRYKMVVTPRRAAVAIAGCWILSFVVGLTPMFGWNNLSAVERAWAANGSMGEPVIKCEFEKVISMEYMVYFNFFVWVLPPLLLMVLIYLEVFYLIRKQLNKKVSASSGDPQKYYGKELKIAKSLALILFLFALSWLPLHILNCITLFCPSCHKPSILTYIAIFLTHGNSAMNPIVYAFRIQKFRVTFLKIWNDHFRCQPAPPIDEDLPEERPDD
Procedure, shortened: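 Radioligand [3H]DPCPX at 5 nM. Compounds tested as 10-point three-fold dilution series. Incubation 60 min at 27°C. Read-out by GF/B filtration and scintillation counting. Ki obtained from IC50 by Cheng–Prusoff (Kd 2.28 nM). Mean ± SEM of duplicates.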

Homo sapiens = species: Homo sapiens; experiment: Selectivity index, ratio of Ki for human cloned adenosine receptor A1 expressed in CHO-K1 cell membrane to Ki for human cloned adenosine receptor A2A expressed in HEK293 cell membrane incubated for 60 mins by microbeta counting method; type: cell-based
Procedure, shortened: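 Ratio Ki(A1)/Ki(A2A). […] Both assays incubated 60 min at 27°C and read by filtration scintillation counting. Ki values from Cheng–Prusoff conversion.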

[2] = molecular target: T2, Adenosine receptor A1 (Homo sapiens) (UniProt P30542); experiment: Displacement of [3H]DPCPX from human cloned adenosine receptor A1 expressed in CHO-K1 cell membranes at 1 uM incubated for 60 mins by microbeta counting method relative to control
T2 sequence (whole entry): T1 sequence (P30542 whole entry)
Procedure, shortened: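 Human A1 CHO-K1 membranes in Tris-HCl pH 7.4/MgCl2/EDTA buffer with adenosine deaminase. Radioligand [3H]DPCPX at 5 nM. Single compound concentration of 1 μM. Incubation 60 min at 27°C. Filtration then scintillation counting. Result is percent displacement of specific binding.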

Adenosine receptor A2a [3] = molecular target: T3, Adenosine receptor A2a (Homo sapiens, UniProt P29274); experiment: Displacement of [3H]CGS21680 from human cloned adenosine receptor A2A expressed in HEK-293 cell membrane incubated for 60 mins by microbeta counting method; type: cell membranes
Procedure, shortened: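 Compounds tested as 10-point three-fold dilution series. Incubation 60 min at 27°C. Bound ligand separated by GF/B filtration, scintillation counted. Mean ± SEM of duplicates.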

Adenosine receptor A2a [4] = molecular target: T3, Adenosine receptor A2a; experiment: Agonist activity at human adenosine receptor A2A expressed in HEK293 cells assessed as cAMP accumulation incubated for 30 mins by Eu-cAMP tracer-based Envision plate reader analysis; type: functional, cell-based
Procedure, shortened: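 Intact HEK-293 cells stably expressing human A2A receptor, detached with Versene, resuspended at 300 cells/well in HBSS/HEPES/BSA buffer pH 7.4 with rolipram. Compounds given as 11-point three-fold DMSO dilution series.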

Adenosine receptor A1 [5] = molecular target: T1, Adenosine receptor A1; experiment: Displacement of [3H]CPX from human adenosine receptor A1 expressed in CHO-K1 cell membranes incubated for 2 hrs by radioligand competitive binding analysis
Adenosine receptor A2a [6] = molecular target: T3, Adenosine receptor A2a; experiment: Displacement of [3H]CGS21680 from human cloned adenosine receptor A2A expressed in HEK-293 cell membrane at 1 uM incubated for 60 mins by microbeta counting method relative to control; type: cell membranes
Procedure, shortened: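 Human A2A HEK-293 membranes in Tris-HCl pH 7.4/MgCl2/EDTA buffer with adenosine deaminase. […] Single compound concentration of 1 μM. Incubation 60 min at 27°C. Filtration then scintillation counting. Result is percent displacement of specific binding.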

T3 sequence (P29274 whole entry): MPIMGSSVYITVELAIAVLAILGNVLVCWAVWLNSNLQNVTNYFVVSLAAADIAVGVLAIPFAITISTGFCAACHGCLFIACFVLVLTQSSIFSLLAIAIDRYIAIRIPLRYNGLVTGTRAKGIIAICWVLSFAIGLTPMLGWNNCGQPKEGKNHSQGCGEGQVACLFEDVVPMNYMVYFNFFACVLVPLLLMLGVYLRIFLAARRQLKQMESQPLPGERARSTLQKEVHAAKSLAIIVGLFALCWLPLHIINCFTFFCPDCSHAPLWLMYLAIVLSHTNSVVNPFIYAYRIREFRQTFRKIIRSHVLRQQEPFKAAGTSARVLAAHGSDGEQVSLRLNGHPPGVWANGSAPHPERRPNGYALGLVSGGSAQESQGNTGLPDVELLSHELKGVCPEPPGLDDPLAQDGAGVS

Row | Compound | pKi (Adenosine receptor A1 [1]) | inhibition [2] [%] | pKi (Adenosine receptor A2a [3]) | pEC50 (Adenosine receptor A2a [4]) | pKi (Adenosine receptor A1 [5]) | inhibition (Adenosine receptor A2a [6]) [%] | Ratio Ki (Homo sapiens)
1 | Nc1nc(N/N=C/c2ccc(-n3ccnc3)cc2)nc2c1ncn2[C@@H]1O[C@H](CO)[C@@H](O)[C@H]1O | < 5.00 | 0 |  |  |  |  | > 1000
2 | Nc1nc(N/N=C/c2ccc[nH]2)nc2c1ncn2[C@@H]1O[C@H](CO)[C@@H](O)[C@H]1O | 8.10 |  | 8.08 | 8.07 |  |  | 0.96
3 | Nc1nc(N/N=C/c2ccc(Br)cn2)nc2c1ncn2[C@@H]1O[C@H](CO)[C@@H](O)[C@H]1O | 8.33 |  | 6.62 |  |  |  | 0.02
4 | CNC(=O)c1cnn(-c2nc(N)c3ncn([C@@H]4O[C@H](CO)[C@@H](O)[C@H]4O)c3n2)c1 [REGADENOSON ANHYDROUS] |  |  |  |  | < 4.78 |  | 
5 | Nc1nc(N/N=C/c2cncs2)nc2c1ncn2[C@@H]1O[C@H](CO)[C@@H](O)[C@H]1O | 7.66 |  | 7.15 |  |  |  | 0.31
6 | Nc1nc(N/N=C/c2ccc(N(c3ccccc3)c3ccccc3)cc2)nc2c1ncn2[C@@H]1O[C@H](CO)[C@@H](O)[C@H]1O | < 5.00 | 0 |  |  |  |  | > 1000
7 | CC(/C=N/Nc1nc(N)c2ncn([C@@H]3O[C@H](CO)[C@@H](O)[C@H]3O)c2n1)Cc1ccc(C(C)C)cc1 (some centres not stated) | 5.02 |  | 8.20 | 8.86 |  |  | 1430
8 | CCCCC/C=C/C=C/C=N/Nc1nc(N)c2ncn([C@@H]3O[C@H](CO)[C@@H](O)[C@H]3O)c2n1 | 8.70 |  | 7.76 | 7.99 |  |  | 0.11
9 | Nc1nc(N/N=C/c2ccc3ncccc3c2)nc2c1ncn2[C@@H]1O[C@H](CO)[C@@H](O)[C@H]1O | 8.01 |  | 8.19 | 8.26 |  |  | 1.5
10 | Nc1nc(N/N=C/c2ccc(C(F)(F)F)cc2)nc2c1ncn2[C@@H]1O[C@H](CO)[C@@H](O)[C@H]1O | 7.43 |  |  |  |  |  | 0.6
11 | Nc1nc(N/N=C/c2ccc(Cl)c(C(F)(F)F)c2)nc2c1ncn2[C@@H]1O[C@H](CO)[C@@H](O)[C@H]1O | < 5.00 | 11 |  |  |  |  | > 1000
12 | Nc1nc(N/N=C/c2cccc(OCc3ccccc3)c2)nc2c1ncn2[C@@H]1O[C@H](CO)[C@@H](O)[C@H]1O | 7.89 |  |  |  |  |  | 0.075
13 | N#Cc1ccccc1/C=N/Nc1nc(N)c2ncn([C@@H]3O[C@H](CO)[C@@H](O)[C@H]3O)c2n1 | 8.54 |  |  |  |  |  | 
14 | CCCCc1nc(/C=N/Nc2nc(N)c3ncn([C@@H]4O[C@H](CO)[C@@H](O)[C@H]4O)c3n2)c(Cl)[nH]1 | 7.92 |  | 7.74 | 8.96 |  |  | 0.67
15 | Nc1nc(N/N=C/C2CCCC2)nc2c1ncn2[C@@H]1O[C@H](CO)[C@@H](O)[C@H]1O | 8.25 |  | 8.39 | 8.36 |  |  | 1.4
16 | Nc1nc(N/N=C/c2ccc(-c3ccccc3)cc2)nc2c1ncn2[C@@H]1O[C@H](CO)[C@@H](O)[C@H]1O | 5.10 |  |  |  |  |  | 
17 | Nc1nc(N/N=C/c2ccc(-c3ccc(Br)cc3)o2)nc2c1ncn2[C@@H]1O[C@H](CO)[C@@H](O)[C@H]1O | 8.35 |  | < 5.00 |  |  | 27 | < 0.001
18 | CCCOc1ccc(/C=N/Nc2nc(N)c3ncn([C@@H]4O[C@H](CO)[C@@H](O)[C@H]4O)c3n2)cc1 | < 5.00 | 7 | 6.65 |  |  |  | 66
19 | CSCC/C=N/Nc1nc(N)c2ncn([C@@H]3O[C@H](CO)[C@@H](O)[C@H]3O)c2n1 | < 5.00 | 0 | < 5.00 |  |  | 8 | 

Now from value to compound, other results behind:

Row | pKi (Adenosine receptor A1 [1]) | inhibition [2] [%] | pKi (Adenosine receptor A2a [3]) | pEC50 (Adenosine receptor A2a [4]) | pKi (Adenosine receptor A1 [5]) | inhibition (Adenosine receptor A2a [6]) [%] | Compound | Ratio Ki (Homo sapiens)
20 | 5.16 |  |  |  |  |  | CCOc1cc(/C=N/Nc2nc(N)c3ncn([C@@H]4O[C@H](CO)[C@@H](O)[C@H]4O)c3n2)ccc1O | 5
21 | 7.15 |  |  | 8.39 |  |  | Nc1nc(N/N=C/c2ccc(OCc3ccc(F)cc3)cc2)nc2c1ncn2[C@@H]1O[C@H](CO)[C@@H](O)[C@H]1O | 12.5
22 | 8.59 |  | 5.84 |  |  |  | COc1ccc(/C=N/Nc2nc(N)c3ncn([C@@H]4O[C@H](CO)[C@@H](O)[C@H]4O)c3n2)cn1 | 0.0018
23 | < 5.00 | 0 | 5.26 |  |  |  | COc1cc(/C=N/Nc2nc(N)c3ncn([C@@H]4O[C@H](CO)[C@@H](O)[C@H]4O)c3n2)cc(OC)c1OC | > 1000
24 | 8.39 |  | 8.07 | 7.82 |  |  | N#Cc1ccc(/C=N/Nc2nc(N)c3ncn([C@@H]4O[C@H](CO)[C@@H](O)[C@H]4O)c3n2)cc1 | 0.5
25 | < 5.00 | 0 | 8.19 | 7.75 |  |  | CCN(CC)c1ccc(/C=N/Nc2nc(N)c3ncn([C@@H]4O[C@H](CO)[C@@H](O)[C@H]4O)c3n2)cc1 | > 1000
26 | 5.12 |  |  |  |  |  | Nc1nc(N/N=C/c2ccc(-c3ccccn3)cc2)nc2c1ncn2[C@@H]1O[C@H](CO)[C@@H](O)[C@H]1O | 36
27 | 8.34 |  | 8.06 | 8.34 |  |  | Nc1nc(N/N=C/c2cccnc2Cl)nc2c1ncn2[C@@H]1O[C@H](CO)[C@@H](O)[C@H]1O | 0.53
28 | 8.29 |  | 5.18 |  |  |  | Nc1nc(N/N=C/c2ccc(N3CCCC3)cc2)nc2c1ncn2[C@@H]1O[C@H](CO)[C@@H](O)[C@H]1O | 0.00077
29 | 8.60 |  |  |  |  |  | Nc1nc(N/N=C/c2ccc(N3CCOCC3)cc2)nc2c1ncn2[C@@H]1O[C@H](CO)[C@@H](O)[C@H]1O | 0.003
30 | < 5.00 | 0 |  |  |  |  | Nc1nc(N/N=C/c2ccc(OCc3ccccc3)c(OCc3ccccc3)c2)nc2c1ncn2[C@@H]1O[C@H](CO)[C@@H](O)[C@H]1O | > 1000
31 | < 5.00 | 0 |  |  |  |  | CC(=O)Nc1ccc(/C=N/Nc2nc(N)c3ncn([C@@H]4O[C@H](CO)[C@@H](O)[C@H]4O)c3n2)cc1 | > 1000
32 | < 5.00 | 0 | 5.20 |  |  |  | Nc1nc(N/N=C/c2ccc(C(F)(F)F)cc2C(F)(F)F)nc2c1ncn2[C@@H]1O[C@H](CO)[C@@H](O)[C@H]1O | > 1000
33 | 5.04 |  |  |  |  |  | COc1cc(/C=N/Nc2nc(N)c3ncn([C@@H]4O[C@H](CO)[C@@H](O)[C@H]4O)c3n2)ccc1OCc1ccccc1 | 91
